For assay [1], the system named is MV4-11. The assay is described as follows: Induction of apoptosis in human MV4-11 cells harboring FLT3-ITD mutant assessed late apoptotic cells at 0.03 uM after 48 hrs by AnnexinV-FITC/Propidium iodide staining based flow cytometric analysis (reference value: 1.56 %). The class given is functional.
In assay [2] the test system is MV4-11. The assay is described as follows: Induction of cell cycle arrest in human MV4-11 cells harboring FLT3-ITD mutant assessed increase in cell accumulation at G1 phase after 24 hrs by Propidium iodide staining based flow cytometric analysis. The class given is functional. The essentials:
(§1)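 Cells then fixed in ice-cold 70% ethanol, stained with 20 ng/ml propidium iodide, and cell-cycle phases measured by flow cytometry.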
A general note: Flow cytometry measures light scatter and fluorescence of single cells or particles in a stream.

The test system of assay [3] is MOLM-13. The assay can be described thus: Induction of cell cycle arrest in human MOLM-13 cells harboring FLT3-ITD mutant assessed increase in cell accumulation at G1 phase after 24 hrs by Propidium iodide staining based flow cytometric analysis. Format: functional. The essentials:
as §1

For assay [4], the system named is RS4-11. The assay can be described thus: Induction of cell cycle arrest in human RS4-11 cells assessed decrease in cell accumulation at S phase after 24 hrs by Propidium iodide staining based flow cytometric analysis. Format: functional. The essentials:
as §1

In assay [5] the test system is MV4-11. The assay is described as follows: Induction of apoptosis in human MV4-11 cells harboring FLT3-ITD mutant assessed necrotic cells at […] after 48 hrs by AnnexinV-FITC/Propidium iodide staining based flow cytometric analysis (reference value: 0.45 %). Format: functional. Particulars: dose 0.15 µM.
Assay [6] has as its system MOLM-13. The assay can be described thus: Induction of cell cycle arrest in human MOLM-13 cells harboring FLT3-ITD mutant assessed decrease in cell accumulation at S phase after 24 hrs by Propidium iodide staining based flow cytometric analysis. The class given is functional. The essentials: as §1
Assay [7] has as its system MOLM-13. The assay is described as follows: Antitumor activity against human MOLM-13 cells harboring FLT-3 ITD mutant xenografted in BALB/c nude mouse assessed as decrease in phosphorylated FLT3 at Y591 residue at 150 mg/kg, po measured after 3 hrs by Western blot analysis. The class given is functional, organism-based. The essentials: (§2)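 Mice bearing s.c. MOLM-13 xenografts given a single oral dose of 150 mg/kg. Tumours harvested at 3 h; lysates immunoblotted for phospho-FLT3, -STAT3, -STAT5, -Akt and total actin.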
In general terms: Xenograft models place foreign cells or tissue in a host animal.

Assay [8] relates to MV4-11. The assay is described as follows: Induction of apoptosis in human MV4-11 cells harboring FLT3-ITD mutant assessed necrotic cells at 0.03 uM after 72 hrs by AnnexinV-FITC/Propidium iodide staining based flow cytometric analysis (reference value: 0.53 %). Format: functional.
Assay [9] can be described thus: Antiproliferative activity against relapsed human derived M3 Fab type Acute myeloid leukemic cells assessed as reduction in cell viability incubated for 48 hr by CellTiter-Glo assay. Format: functional, cell-based. The conditions noted are these: Leukemia cell. The essentials:
(§3)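 Primary AML peripheral blood or bone marrow mononuclear cells thawed and expanded ex vivo; blasts counted between day 10 and 13, characterised by CD123 FACS and FLT3 genotyping. Blasts treated 48 h; proliferation IC50 read by CellTiter-Glo.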
In general terms: ATP-based viability assays read luminescence as a measure of living cells.

Assay [10] in a line: Antiproliferative activity against relapsed human derived M2 Fab type Acute myeloid leukemic cells harboring FLT3-ITD mutant assessed as reduction in cell viability incubated for 48 hr by CellTiter-Glo assay. Format: functional, cell-based. The conditions noted are these: Leukemia cell. The essentials:
as §3

Assay [11] relates to MV4-11. The assay can be described thus: Induction of apoptosis in human MV4-11 cells harboring FLT3-ITD mutant assessed viable cells at 0.03 uM after 72 hrs by AnnexinV-FITC/Propidium iodide staining based flow cytometric analysis (reference value: 90.5 %). The class given is functional.
Assay [12] has as its system MV4-11. The assay is described as follows: Antitumor activity against human MV4-11 cells harboring FLT-3 ITD mutant xenografted in BALB/c nude mouse assessed as tumor growth inhibition at 25 mg/kg, po administered daily for 21 days relative to control. The class given is functional. Particulars: MV4-11, 504 h, time 21 day, read-out: TGI. The essentials:
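Female BALB/c nude mice implanted s.c. in right flank with 1 × 10^7 MV4-11 cells in serum-free medium mixed 1:1 with Matrigel. Randomised on day 11 at mean 146–150 mm3 (n=10/group); oral hydrochloride salt once daily for 21 days in 0.5% methylcellulose/0.1% Tween-80. Doses are free-base equivalents; caliper twice weekly; ANOVA with Dunnett's test.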

Assay [13] deals with MOLM-13. The assay can be described thus: Antitumor activity against human MOLM-13 cells harboring FLT-3 ITD mutant xenografted in BALB/c nude mouse assessed as decrease in metastatic incidence at 150 mg/kg, po bid administered daily for 7 days. The conditions noted are these: time 7 day. Format: functional.
The nature of assay [14]: Antiproliferative activity against relapsed human derived M5b Fab type Acute myeloid leukemic cells assessed as reduction in cell viability incubated for 48 hr by CellTiter-Glo assay. The conditions noted are these: Leukemia cell. The class given is functional, cell-based. The essentials: as §3
The test system of assay [15] is MOLM-13. The assay is described as follows: Antitumor activity against human MOLM-13 cells harboring FLT-3 ITD mutant xenografted in BALB/c nude mouse assessed as decrease in phosphorylated STAT3 at Y704 residue at 150 mg/kg, po measured after 3 hrs by Western blot analysis. Format: functional, organism-based. The essentials:
as §2

Assay [16] is described as follows: Antiproliferative activity against relapsed human derived Acute myeloid leukemic cells assessed as reduction in cell viability incubated for 48 hr by CellTiter-Glo assay. The class given is functional, cell-based. Particulars: Leukemia cell. The essentials:
as §3

For assay [17], the system named is MV4-11. The assay can be described thus: Induction of apoptosis in human MV4-11 cells harboring FLT3-ITD mutant assessed viable cells at […] after 48 hrs by AnnexinV-FITC/Propidium iodide staining based flow cytometric analysis (reference value: 86.15 %). The class given is functional. The conditions noted are these: dose 0.15 µM.
Assay [18] is described as follows: Antiproliferative activity against relapsed human derived M5b Fab type Acute myeloid leukemic cells harboring FLT3-ITD mutant assessed as reduction in cell viability incubated for 48 hr by CellTiter-Glo assay. The class given is functional, cell-based. The conditions noted are these: Leukemia cell. The essentials: as §3
Assay [19] relates to MOLM-13. The assay can be described thus: Antitumor activity against human MOLM-13 cells harboring FLT-3 ITD mutant xenografted in BALB/c nude mouse assessed as decrease in phosphorylated STAT5 at Y694 residue at 150 mg/kg, po measured after 3 hrs by Western blot analysis. Format: functional, organism-based. The essentials: as §2
In assay [20] the test system is MV4-11. The assay is described as follows: Induction of apoptosis in human MV4-11 cells harboring FLT3-ITD mutant assessed increase in cleaved caspase-3/7 after 16 hrs by Caspase-Glo 3/7 assay. The class given is functional, cell-based.
Assay [21] concerns Leukemia cell. The assay can be described thus: (§4) Induction of apoptosis in human derived Acute myeloid leukemic cells assessed increase in cleaved caspase-3/7 after 16 hrs by Caspase-Glo 3/7 assay. The class given is functional, cell-based. The essentials:
(§5)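 Expanded primary AML blasts at 300 000 cells/ml treated 16 h; caspase-3/7 activity read by Caspase-Glo 3/7 luminescence and EC50 for apoptosis induction determined.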

Assay [22] is described as follows: as §4. The class given is functional, cell-based. The conditions noted are these: Leukemia cell. The essentials: as §5
Assay [23] has as its system MV4-11. The assay can be described thus: Induction of apoptosis in human MV4-11 cells harboring FLT3-ITD mutant assessed late apoptotic cells at 0.03 uM after 72 hrs by AnnexinV-FITC/Propidium iodide staining based flow cytometric analysis (reference value: 1.48 %). The class given is functional.

The source made the active and inactive calls. The calls are words filed in the database; no cut-off is given here.

The IC50 is the midpoint of a concentration-inhibition curve. By EC50 is commonly meant the concentration that produces a half-maximal response. The low end stands for higher potency in that assay, the high end for lower potency in that assay.

As for `C1=N/C2=N/c3ccc(OCCN4CCCC4)c(c3)COC/C=C/COCc3cccc(c3)C(=C1)N2` [PACRITINIB], the Activity in assay [1] was 5.58%; in assay [2] it was “Dose-Dependent Effect”; in assay [3], “Dose-Dependent Effect”; in assay [4] it was “Dose-Dependent Effect”; in [5], 4.18%; in assay [6], “Dose-Dependent Effect”. Also, the Activity is 1.06% in [8]; 72.52% in assay [11]; 0.33 in [13]; 35.61% in assay [17]; “Dose-Dependent Effect” in assay [20]; “Dose-Dependent Effect” in assay [21]. This compound also gave an Activity in assay [23] of 3.74%. In addition, the result in [7], in assay [15] and in assay [19] was Active. Also, the IC50 in assay [9] was 210 nM; in assay [10], 340 nM; in assay [14], 460 nM; in [16], 1330 nM; in assay [18], 250 nM. Moreover, in assay [12], the inhibition in vivo at 25 mg/kg stood at 38%. Besides, the EC50 in [20] (MV4-11, 16 h) is 960 nM; in [22], 268 nM.

Values taken from ChEMBL document CHEMBL5715947 (Blood Cancer J, 2011).
